Measurements published in ChEMBL document CHEMBL1137736, “Substituted quinolinyl chalcones and quinolinyl pyrimidines as a new class of anti-infective agents” (Eur J Med Chem, 2009).
≈ marks a conversion by molar mass, not a printed value. Calls of active or inactive are those of the source. The calls are words filed in the database; no cut-off is given here.

Experiments:
Plasmodium falciparum = assay: Antimalarial activity as inhibition of schizont maturation against Plasmodium falciparum NF54 after 36 - 40 hrs; assay type: functional
How it was run: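 P. falciparum NF-54 kept in RPMI-1640 with 25 mM HEPES, 1% D-glucose, 0.23% sodium bicarbonate and 10% heat-inactivated human serum. Compounds tested in duplicate at 0.25–[…] in 96-well microassay with parasitized cells, 37 C, candle jar, 36–40 h. Giemsa-stained smears scored for ring maturation to schizonts. MIC is lowest concentration blocking complete schizont maturation.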

[1] = tested on: Mycobacterium tuberculosis; assay: Antitubercular activity against Mycobacterium tuberculosis H37Rv after 4 weeks by serial twofold dilution method; assay type: functional
How it was run: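 Serial twofold dilutions of a 1.0 mg/mL DMSO stock were incorporated into Middlebrook 7H10 agar slants with OADC. H37Rv grown on Lowenstein–Jensen medium was harvested in N-saline with 0.05% Tween-80 and dispersed with glass beads into a single-cell suspension. The working inoculum was 2 107 cfu/mL. MIC was the lowest concentration giving complete growth inhibition.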

Vero = assay: Cytotoxicity against african green monkey Vero cells after 24 hrs by MTS assay; assay type: cell-based; conditions: chlorocebus sabaeus
How it was run: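 VERO cells seeded at 10^4 cells/well in MEM with antibiotics and 10% FBS, incubated 24 h (37 C, 5% CO2). Medium then replaced by 5% FBS, antibiotic-free medium with compound or DMSO for 24 h. MTS added and A490 read after 2 h, with DMSO wells as 100% survival. Toxic means 50% inhibition at 10-fold the MIC.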

[2] = Cytotoxicity against mouse BMDM cells after 5 days by MTS assay; assay type: cell-based; conditions: 120 h
How it was run: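 Mouse bone-marrow-derived macrophages plated at 10^5 cells/well in DMEM with antibiotics, 10% FBS, 15% (v/v) L-929 conditioned supernatant and non-essential amino acids. After compound exposure, incubated 5 days at 37 C, 5% CO2. MTS added and A490 read after 2 h, with DMSO wells as 100% survival. Toxic means 50% inhibition at 10-fold the MIC.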

SMILES	MIC (Plasmodium falciparum)	MIC ([1]; 672 h)	Activity (Vero)	Activity [2]	MIC [1]
COc1cc(-c2cc(-c3ccc(Nc4ccnc5cc(Cl)ccc45)cc3)nc(N)n2)cc(OC)c1OC	inactive	12.5 µg/mL (≈ 24.3 µM)			
COc1cccc(/C=C/C(=O)c2ccc(Nc3ccnc4cc(Cl)ccc34)cc2)c1OC	inactive	3.12 µg/mL (≈ 7.01 µM)	Non-toxic	Non-toxic	
CSc1ccc(-c2cc(-c3ccc(Nc4ccnc5cc(Cl)ccc45)cc3)nc(N)n2)cc1	1 µg/mL (≈ 2.13 µM)				inactive
Nc1nc(-c2ccc(Nc3ccnc4cc(Cl)ccc34)cc2)cc(-c2ccco2)n1	inactive	12.5 µg/mL (≈ 30.2 µM)			
O=C(/C=C/c1ccc(Cl)cc1)c1ccc(Nc2ccnc3cc(Cl)ccc23)cc1	inactive	6.25 µg/mL (≈ 14.9 µM)			
COc1ccc(-c2cc(-c3ccc(Nc4ccnc5cc(Cl)ccc45)cc3)nc(N)n2)cc1	2 µg/mL (≈ 4.41 µM)				inactive
Nc1nc(-c2ccc(Nc3ccnc4cc(Cl)ccc34)cc2)cc(-c2cccnc2)n1	1 µg/mL (≈ 2.35 µM)				inactive
CCN(CC)CCCC(C)Nc1ccnc2cc(Cl)ccc12 (stereo unspecified) [CHLOROQUINE]	0.125 µg/mL (≈ 0.391 µM)				
CC(C)c1ccc(-c2cc(-c3ccc(Nc4ccnc5cc(Cl)ccc45)cc3)nc(N)n2)cc1	1 µg/mL (≈ 2.15 µM)	6.25 µg/mL (≈ 13.4 µM)			
NC(=O)c1cnccn1 [PYRAZINAMIDE]		50 µg/mL (≈ 406 µM)	Non-toxic	Non-toxic	
COc1ccc(OC)c(/C=C/C(=O)c2ccc(Nc3ccnc4cc(Cl)ccc34)cc2)c1	inactive	3.12 µg/mL (≈ 7.01 µM)	Non-toxic	Non-toxic	
